Most compounds without a hit are left out; they make up all but 2.1% or so of the library.
CFTR F508del cor: correctors of CFTR F508del function in bronchial epithelial cells; activity (quench increase), % at 7.58 µM; 350,000 tested, 0.36% active; CFBE cells, YFP halide quenching; stimulated with forskolin plus potentiator P3; % fluorescence drop versus neutral controls; AID 720511;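 active = mean added fluorescence quench of at least 8% versus neutral control, with both replicates also reaching 8%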;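 also: cells transiently co-express mutant CFTR-F508del with the halide-sensitive YFP; corrector assay measuring rescue of mutant channel to the surface after 24 h compound exposure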
SMARCA2 act: SMARCA2 function activation, primary screen; 370,000 tested, 1% active; MG213 cells, MMTV-luciferase reporter, dexamethasone, overnight; activation, % at 9.1 µM; AID 652017; in the data active = activation above about 7.8%
MC4R antag cAMP: human MC4R antagonism in cAMP assay; MC4R-expressing cells, MTII-stimulated cAMP, LANCE TR-FRET; inhibition, % at 6.5 µM; 360,000 tested, 0.48% active;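 active = inhibition above its plate's cutoff, the mean of tested wells on that plate plus 3 SD, cut at about 29% in these data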
Target sequence (P32245 whole entry, looked up): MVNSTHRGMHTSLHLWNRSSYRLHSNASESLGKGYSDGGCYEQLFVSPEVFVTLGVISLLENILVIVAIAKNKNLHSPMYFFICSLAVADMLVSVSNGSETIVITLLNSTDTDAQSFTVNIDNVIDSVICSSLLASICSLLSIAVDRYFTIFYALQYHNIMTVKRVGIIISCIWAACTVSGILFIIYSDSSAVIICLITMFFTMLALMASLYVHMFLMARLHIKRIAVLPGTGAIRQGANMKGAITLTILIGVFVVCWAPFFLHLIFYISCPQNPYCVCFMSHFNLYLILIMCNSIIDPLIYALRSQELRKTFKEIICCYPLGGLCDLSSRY
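Assay system: U2OS-MC4R stable cell line; Also added: Melanotan II; Technique: Eu-cAMP/anti-cAMP TR-FRET, emission 671 nm; Times: 30-min compound, 1-h challenge, 1-h detection, room temperature.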
MC4R barr agon: agonists of human melanocortin 4 receptor (MC4R) beta-arrestin; U2OS MC4R beta-arrestin complementation, luminescence; percent of melanotan II response, DMSO zero; 360,000 tested, 0.98% active; activation, % at 8.9 µM; P32245;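 active = activation above a per-plate cutoff, the mean activation of sample wells on that plate plus 3 SD, cut at about 8% in these data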
SMARCA2 conf: SMARCA2 activation, confirmation screen | activation, % at 9.1 µM | shares compounds with SMARCA2 act | 3,500 tested, 30% active | MG213 cells, MMTV-luciferase with dexamethasone, luminescence, overnight; MG213 cells expressing E1A, Rb sequestered; DMSO wells 0%, reference activator 100% | AID 652260;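 active = activation above its plate's cutoff, the mean activation of tested wells plus 3 SD, cut at about 7.9% in these data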
VP16 Luc act: counter-screen for SMARCA2 activators: GAL4-VP16 luciferase reporter activation | HEK293 GAL4-VP16 pG5luc reporter, luciferase luminescence; scaled: DMSO wells 0%, SAHA wells 100% | 3,500 tested, 41% active | AID 686939 | shares compounds with SMARCA2 act | activation, % at 9.1 µM;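 active = activation above the solvent-only control well mean plus 3 SD, averaged across control plates, cut at about 5.2% in these data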
Each line names hits and unclear results; the compound was inactive in the other large screens (follow-up assays come after a bar, where shown).

COC(=O)c1ccc2[nH]c(C(C)(C)O)c(C)c2c1	SMARCA2 act 8.2 | SMARCA2 conf inactive | VP16 Luc act inactive
O=C(C[C@H]1C[C@@H]2c3cc(NC(=O)Cc4ccncc4)ccc3O[C@@H]2[C@H](CO)O1)NCc1ccccn1	none (no result: SMARCA2 act, MC4R antag cAMP, MC4R barr agon)
CCN(CCn1cccn1)C(=O)CCc1nnc(CCCc2ccccc2)o1	SMARCA2 act 8.7 | SMARCA2 conf 11 | VP16 Luc act 6.4
CN(C)CCCNC(=O)C[C@@H]1CC[C@H]2[C@@H](COc3ccc(NC(=O)NC4CCCC4)cc3C(=O)N2C)O1	none (no result: SMARCA2 act, MC4R antag cAMP, MC4R barr agon)
O=C(CNC(=O)c1ccccc1F)c1ccccc1	SMARCA2 act 10.4 | SMARCA2 conf inactive | VP16 Luc act 9.6
O=c1cc(O)c2ccc(O)cc2o1	none
COc1ccc(S(=O)(=O)N(CC(=O)NCc2cccnc2)Cc2ccccc2)cc1	none
CCc1ccc(-c2cnc3ccccc3n2)cc1NC(=O)CNC(=O)c1ccccc1	SMARCA2 act 8.1 | SMARCA2 conf inactive | VP16 Luc act 18
O=[N+]([O-])c1ccc(SCCc2ccncc2)cc1	none
C[C@H]1CN([C@@H](C)CO)S(=O)(=O)c2ccc(C#Cc3ccccc3)cc2O[C@H]1CN(C)C(=O)Cc1ccccn1	none (no result: SMARCA2 act, MC4R antag cAMP, MC4R barr agon)
O=C1/C(=C/c2cccnc2)SC(=S)N1CCc1ccccc1	SMARCA2 act 8.7 | SMARCA2 conf inactive | VP16 Luc act inactive
c1ccc(-c2noc(-c3ccc4c(c3)OCO4)n2)cc1	none (no result: CFTR F508del cor)
C=CCN1C(=O)C2C(C(=O)NCc3ccccc3)C3C=CC2(O3)C1C(=O)NC(C)(C)C (configuration not stated)	none (no result: CFTR F508del cor)
CCCCCCN[C@H]1CCC2C3CC=C4C[C@@H](O)CC[C@]4(C)C3CC[C@@]21C (some centres not stated)	SMARCA2 act 11 | SMARCA2 conf 9.7 | VP16 Luc act inactive
CCCCOc1ccc(C(=O)NCCc2cccs2)cc1	none (no result: CFTR F508del cor, SMARCA2 act)
CCCCN(C(=O)C(C)Oc1ccc(Cl)cc1)c1c(N)n(CCCC)c(=O)[nH]c1=O (configuration not stated)	SMARCA2 act 8.2 | SMARCA2 conf inactive | VP16 Luc act inactive
NC(=O)C1CC(=O)N(c2ccc(OCc3c(Cl)cccc3Cl)cc2)C1 (configuration not stated)	SMARCA2 act 8.7 | SMARCA2 conf inactive | VP16 Luc act inactive
O=C(C=Cc1cccc(Cl)c1)c1ccccc1	SMARCA2 act 10 | SMARCA2 conf inactive | VP16 Luc act inactive
COc1ccc2c3c(n(C)c2c1)[C@H](CO)N(C(=O)c1ccncc1)CC31CCN(C(C)=O)CC1	none (no result: SMARCA2 act, MC4R antag cAMP, MC4R barr agon)
O=S(=O)([N-]c1nc2ccccc2nc1-n1cc[n+](Cc2ccccc2)c1)c1ccc(Br)cc1	SMARCA2 act 11 | SMARCA2 conf inactive | VP16 Luc act inactive
O=C(Nc1nnc(-c2cccnc2)s1)c1cnc2ccccc2c1	SMARCA2 act 8.0 (no result: CFTR F508del cor, MC4R antag cAMP, MC4R barr agon) | SMARCA2 conf inactive | VP16 Luc act inactive
C#CCOCCOCCOCCNc1nc(N2CCN(C(=O)CCCCCCCCCCNC(=O)[C@H]([C@@H](C)CC)n3cc(CCCCCN)nn3)CC2)nc(N2CCN(C(=O)CCCCCCCCCCNC(=O)[C@H](CO)n3cc(CCCCCN)nn3)CC2)n1	none (no result: CFTR F508del cor, SMARCA2 act)
COc1cccc(CNc2nc3ccccc3n2C)c1O	SMARCA2 act 9.5 | SMARCA2 conf 11 | VP16 Luc act 9.6
O=C(COC(=O)c1ccccc1Br)NCC1CCCO1 (configuration not stated)	none
C[C@@H]1CN([C@H](C)CO)C(=O)c2cc(NS(=O)(=O)c3ccc(Cl)cc3)ccc2O[C@@H]1CN(C)S(C)(=O)=O	none (no result: SMARCA2 act, MC4R antag cAMP, MC4R barr agon)
Cc1ccccc1NC(=O)Nc1nc2ccc(S(C)(=O)=O)cc2s1	SMARCA2 act 9.2 (no result: CFTR F508del cor) | SMARCA2 conf inactive | VP16 Luc act inactive
COc1cc(CN(C(=S)NCC(=O)NC2CC2)C2CCCC2)cc(OC)c1OC	SMARCA2 act 9.6 | SMARCA2 conf inactive | VP16 Luc act inactive
C[C@@H]1CN([C@H](C)CO)C(=O)Cc2cc(NC(=O)c3ccncc3)ccc2O[C@H]1CN(C)Cc1ccc2c(c1)OCO2	none (no result: SMARCA2 act, MC4R antag cAMP, MC4R barr agon)
O=C(C[C@H]1C=C[C@@H](NC(=O)CC2CC2)[C@@H](CO)O1)NCc1ccc(-c2ccccc2)cc1	none (no result: SMARCA2 act, MC4R antag cAMP, MC4R barr agon)
O=C(C=Cc1ccc(OCc2ccccc2)cc1)c1c(F)cccc1F	SMARCA2 act 10 (no result: MC4R antag cAMP, MC4R barr agon) | SMARCA2 conf 9.9 | VP16 Luc act inactive
C=C1C(=O)[C@]23C[C@H]1CCC2[C@]1(C)C(=O)CC[C@@](C)(C(=O)O)C1C[C@@H]3O (some centres not stated)	SMARCA2 act 31 (no result: MC4R antag cAMP, MC4R barr agon) | SMARCA2 conf 47 | VP16 Luc act inactive
C=C(C)C(O)Cc1c(OC)ccc(C(=O)/C=C/c2ccc(O)cc2)c1O (configuration not stated)	none
C[C@H](CO)N1C[C@H](C)[C@@H](CN(C)Cc2ccc(C(=O)O)cc2)OCc2cn(nn2)CCCC1=O	none (no result: SMARCA2 act, MC4R antag cAMP, MC4R barr agon)
O=C(COC(=O)/C=C/c1ccccc1[N+](=O)[O-])Nc1ccc(OC(F)F)cc1	none (no result: CFTR F508del cor)
CCSc1nc2ccc(OC)cc2cc1C#N	none (no result: CFTR F508del cor)
O=C(CCCc1ccccc1)Nc1cccc(C(=O)O)c1	SMARCA2 act 8.2 | SMARCA2 conf 9.1 | VP16 Luc act 14
COc1ccc(NC(=O)CSc2ccccc2)c([N+](=O)[O-])c1	SMARCA2 act 8.4 | SMARCA2 conf inactive | VP16 Luc act inactive
CCCCn1c(=O)[nH]c(=O)c2c1nc(-c1ccc(OCC)cc1)n2CC	none
O=C(N[C@H]1CC[C@@H](CCn2cc(C3(O)CCCC3)nn2)O[C@@H]1CO)c1ccccc1F	none (no result: SMARCA2 act, MC4R antag cAMP, MC4R barr agon)
c1ccc(C2=Nc3ccccc3NC(c3ccccc3)C2)cc1 (configuration not stated)	SMARCA2 act 9.7 (no result: CFTR F508del cor) | SMARCA2 conf inactive | VP16 Luc act 7.0
C[C@@H]1CN([C@H](C)CO)C(=O)c2cc(NC(=O)C3CC3)ccc2O[C@@H]1CN(C)Cc1ccc(-c2ccccc2)cc1	none (no result: SMARCA2 act, MC4R antag cAMP, MC4R barr agon)
Cc1cccc(-c2cccc3c4c([nH]c23)[C@@H]2C[C@H](N(C)C(=O)Nc3ccccc3)[C@H]([C@H](C)O)C(=O)N2CC4)c1	SMARCA2 act 9.2 (no result: CFTR F508del cor, MC4R antag cAMP, MC4R barr agon) | SMARCA2 conf inactive | VP16 Luc act inactive
CN1CCN(C(=O)CCN2C(=O)/C(=C\c3ccccc3F)SC2=S)CC1	none
Cc1noc(C)c1S(=O)(=O)N(C)C[C@H]1OCCCC[C@@H](C)Oc2ccc(NC(=O)c3ccccc3)cc2C(=O)N([C@@H](C)CO)C[C@@H]1C	none (no result: SMARCA2 act, MC4R antag cAMP, MC4R barr agon)
C[C@@H]1CN([C@@H](C)CO)C(=O)c2cccc(NC(=O)c3ccc(-c4nccs4)cc3)c2O[C@H]1CN(C)CC1CCCCC1	none (no result: SMARCA2 act, MC4R antag cAMP, MC4R barr agon)
O=C(O)CCCNS(=O)(=O)c1ccc(F)cc1	SMARCA2 act 8.8 (no result: CFTR F508del cor) | SMARCA2 conf inactive | VP16 Luc act inactive
O=C(NNC(=S)Nc1ccccc1)c1cccnc1	SMARCA2 act 8.8 | SMARCA2 conf inactive | VP16 Luc act 5.4
Nc1cc(N)nc(SCCc2ccccc2)n1	SMARCA2 act 9.5 | SMARCA2 conf inactive | VP16 Luc act inactive

Compound activity from PubChem.
